Assay results from ChEMBL document CHEMBL4371016, “Proline- and Arginine-Rich Peptides as Flexible Allosteric Modulators of Human Proteasome Activity” (J Med Chem, 2019).

Legend:
[1] = compound: CC(C)C[C@H](NC(=O)[C@H](Cc1ccc(O)cc1)NC(=O)[C@@H]1CCCN1C(=O)[C@@H]1CCCN1C(=O)[C@H](CCCNC(=N)N)NC(=O)[C@@H]1CCCN1C(=O)[C@H](CCCNC(=N)N)NC(=O)[C@H](CCCNC(=N)N)NC(=O)[C@@H](N)CCCNC(=N)N)C(=O)N1CCC[C@H]1C(=O)N[C@@H](CCCNC(=N)N)C(=O)N[C@@H](Cc1c[nH]c2ccccc12)C(=O)NCC(=O)O; assay: (§1) Non-competitive mixed-type inhibition of SDS-activated human erythrocytes 20S proteasome chymotrypsin like activity assessed as substrate Vmax using Suc-LLVY-AMC as substrate measured every 2 mins up to 60 mins by fluorescence assay
Method in brief: (§2)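 SDS-activated CP at 1.4 nM. Suc-LLVY-AMC varied from 20 to 200 μM at inhibitor levels of 0.05, 0.1 and 0.2 μM. Fluorescence read kinetically at 37 °C. […] Three independent replicates.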

[2] = compound: CC(C)C[C@H](NC(=O)[C@H](Cc1ccc(O)cc1)NC(=O)[C@H](CCCNC(=N)N)NC(=O)[C@H](CCCNC(=N)N)NC(=O)[C@@H](N)CCCNC(=N)N)C(=O)N1CCC[C@H]1C(=O)N[C@@H](CCCNC(=N)N)C(=O)N[C@@H](Cc1c[nH]c2ccccc12)C(=O)NCC(N)=O; assay: as §1; method in brief: as §2
[3] = compound: CC(C)C[C@H](NC(=O)[C@H](Cc1ccc(O)cc1)NC(=O)[C@@H]1CCCN1C(=O)[C@@H]1CCCN1C(=O)[C@H](CCCNC(=N)N)NC(=O)[C@@H]1CCCN1C(=O)[C@H](CCCNC(=N)N)NC(=O)[C@H](CCCNC(=N)N)NC(=O)[C@@H](N)CCCNC(=N)N)C(=O)N1CCC[C@H]1C(=O)N[C@@H](CCCNC(=N)N)C(=O)N[C@@H](Cc1c[nH]c2ccccc12)C(=O)NCC(=O)O; assay: (§3) Non-competitive mixed-type inhibition of SDS-activated human erythrocytes 20S proteasome chymotrypsin like activity assessed as substrate Km using Suc-LLVY-AMC as substrate measured every 2 mins up to 60 mins by fluorescence assay; method in brief: as §2
[4] = compound: CC(C)C[C@H](NC(=O)[C@H](Cc1ccc(O)cc1)NC(=O)[C@H](CCCNC(=N)N)NC(=O)[C@H](CCCNC(=N)N)NC(=O)[C@@H](N)CCCNC(=N)N)C(=O)N1CCC[C@H]1C(=O)N[C@@H](CCCNC(=N)N)C(=O)N[C@@H](Cc1c[nH]c2ccccc12)C(=O)NCC(N)=O; assay: as §3; method in brief: as §2

B1: Proteasome Macropain subunit MB1 (Homo sapiens), P28074 (protein)
chain: MALASVLERPLPVNQRGFFGLGGRADLLDLGPGSLSDGLSLAAPGWGVPEEPGIEMLHGTTTLAFKFRHGVIVAADSRATAGAYIASQTVKKVIEINPYLLGTMAGGAADCSFWERLLARQCRIYELRNKERISVAAASKLLANMVYQYKGMGLSMGTMICGWDKRGPGLYYVDSEGNRISGATFSVGSGSVYAYGVMDRGYSYDLEVEQAYDLARRAIYQATYRDAYSGGAVNLYHVREDGWIRVSSDNVADLHEKYSGSTP
Vmax [1]: 13.6 s⁻¹ | Vmax [2]: 13.5 s⁻¹ | Km [3]: 17.4 µM | Km [4]: 14 µM
